15 compounds from ChEMBL document CHEMBL3871272, “Systemic optimization and structural evaluation of quinoline derivatives as transthyretin amyloidogenesis inhibitors” (Eur J Med Chem, 2016) can be followed below.

Activity calls are given as the source filed them. The rule behind the calls is not given here.

In data set [1] the target is T1, Transthyretin (Homo sapiens, UniProt P02766). Description: Inhibition of wild type TTR (unknown origin) assessed as inhibition of acid-mediated amyloidogenesis by measuring fibril formation preincubated with enzyme followed by amyloidogenesis stimulation by adjusting pH to 4.4 measured after 72 hrs relative to control.
Data set [2] in a line: Volume of distribution at steady state distribution in Sprague-Dawley rat at 2 mg/kg, iv administered as single dose by HPLC/MS/MS method. It is filed as ADME, organism-based. The conditions noted are these: in vivo, read-out: Vdss. Summed up: (§1)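 Male SD rats, fasted overnight, four animals, single tail-vein IV dose of 2 mg/kg. Dosing solution 1 mg/mL in 10% DMSO, 40% PEG400, 50% saline. Plasma concentrations were measured over time. Parameters were calculated per animal and averaged.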

Data set [3] in a line: Terminal half life in Sprague-Dawley rat at 2 mg/kg, iv administered as single dose by HPLC/MS/MS method. In kind it is ADME, organism-based. As to conditions: in vivo, read-out: beta t1/2 (converted). The gist of the method: as §1
Data set [4] in a line: Tmax in Sprague-Dawley rat at 5 mg/kg, po administered as single dose via oral gavage by HPLC/MS/MS method. It is filed as ADME, organism-based. The conditions noted are these: in vivo. The gist of the method: (§2)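 Five overnight-fasted male SD rats received a single 5 mg/kg dose by gavage needle. Dosing solution 2.5 mg/mL in 10% DMSO, 40% PEG400, 50% saline. Plasma concentration-time profiles were obtained, and parameters were calculated for each animal and then averaged.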

The target of data set [5] is T1, Transthyretin. Briefly: Inhibition of wild type TTR (unknown origin) assessed as inhibition of acid-mediated amyloidogenesis by measuring fibril formation at 7.2 uM preincubated with enzyme followed by amyloidogenesis stimulation by adjusting pH to 4.4 measured after 72 hrs relative to control. Further details: scale not given: the % may be the effect or the level left. The gist of the method: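 WT-TTR (3.6 µM, physiological level) was preincubated with inhibitor at 7.2 or 3.6 µM. The pH was then adjusted to 4.4 to trigger fibril formation, 37 °C, 72 h. Fibrils were expressed relative to untreated WT-TTR set at 100%.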

A short description of data set [6]: AUC (0 to infinity) in Sprague-Dawley rat at 2 mg/kg, iv administered as single dose by HPLC/MS/MS method. The conditions noted are these: in vivo. Further details: dose 2 mg/kg, time infinity, route intravenous. In kind it is ADME, organism-based. The gist of the method:
(§3)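 Male Sprague-Dawley rats, fasted overnight, 4 animals. Single 2 mg/kg IV dose via tail vein, given as a 1 mg/mL solution in 10% DMSO, 40% PEG400 and 50% saline. Plasma was processed by vigorous mixing and centrifugation at 12,000 g for 10 min, with an internal standard added, then analysed by RP-HPLC. Parameters were calculated for each animal and averaged.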

Data set [7] in a line: Tmax in Sprague-Dawley rat at 2 mg/kg, iv administered as single dose by HPLC/MS/MS method. In kind it is ADME, organism-based. The conditions noted are these: in vivo. Summed up: as §1
Data set [8] in a line: Cmax in Sprague-Dawley rat at 5 mg/kg, po administered as single dose via oral gavage by HPLC/MS/MS method. It is filed as ADME, organism-based. The conditions noted are these: in vivo. The gist of the method:
as §2

Data set [9] can be described thus: Cmax in Sprague-Dawley rat at 2 mg/kg, iv administered as single dose by HPLC/MS/MS method. Further details: dose 2 mg/kg, route intravenous. The conditions noted are these: in vivo. In kind it is ADME, organism-based. Summed up: as §1
Data set [10] is described as follows: AUC (0 to infinity) in Sprague-Dawley rat at 5 mg/kg, po administered as single dose via oral gavage by HPLC/MS/MS method. The conditions noted are these: in vivo. It is filed as ADME, organism-based. Summed up: (§4)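 Male Sprague-Dawley rats, fasted overnight, 5 animals. Single 5 mg/kg oral dose by gavage needle, given as a 2.5 mg/mL solution in 10% DMSO, 40% PEG400 and 50% saline. Plasma was processed by mixing and centrifugation at 12,000 g for 10 min, with an internal standard added, then analysed by RP-HPLC. Parameters were calculated for each animal and averaged.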

Data set [11] in a line: Oral bioavailability in Sprague-Dawley rat at 5 mg/kg administered as single dose by HPLC/MS/MS method. In kind it is ADME, organism-based. As to conditions: in vivo. Summed up: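 Bioavailability was taken from dose-normalized AUC0-∞ after oral (5 mg/kg, gavage, n=5) versus IV (2 mg/kg, tail vein, n=4) dosing in fasted male SD rats. Vehicle: 10% DMSO, 40% PEG400, 50% saline.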

The nature of data set [12]: Plasma clearance in Sprague-Dawley rat at 2 mg/kg, iv administered as single dose by HPLC/MS/MS method. It is filed as ADME, organism-based. The gist of the method: as §1
Data set [13] can be described thus: AUC (0 to t) in Sprague-Dawley rat at 2 mg/kg, iv administered as single dose by HPLC/MS/MS method. It is filed as ADME, organism-based. The conditions noted are these: in vivo. The gist of the method:
as §3

Data set [14] in a line: Terminal half life in Sprague-Dawley rat at 5 mg/kg, po administered as single dose via oral gavage by HPLC/MS/MS method. It is filed as ADME, organism-based. The conditions noted are these: in vivo, read-out: beta t1/2 (converted). Summed up:
as §2

A short description of data set [15]: AUC (0 to t) in Sprague-Dawley rat at 5 mg/kg, po administered as single dose via oral gavage by HPLC/MS/MS method. In kind it is ADME, organism-based. The conditions noted are these: in vivo. Summed up: as §4
The target of data set [16] is T1, Transthyretin. Description: Inhibition of wild type TTR (unknown origin) assessed as inhibition of acid-mediated amyloidogenesis by measuring fibril formation at 3.6 uM preincubated with enzyme followed by amyloidogenesis stimulation by adjusting pH to 4.4 measured after 72 hrs relative to control. Further details: scale not given: the % may be the effect or the level left. The gist of the method:
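WT-TTR (3.6 μM, physiological concentration) preincubated with inhibitor (3.6 or 7.2 μM), then fibril formation triggered by adjusting pH to 4.4; incubated 37 °C, 72 h. Fibril formation expressed as percent of untreated WT-TTR (100%).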

The test system of data set [17] is Transthyretin (Homo sapiens), P02766 [V50M]. Briefly: Inhibition of TTR V30M mutant (unknown origin) assessed as inhibition of acid-mediated amyloidogenesis by measuring fibril formation at 3.6 uM preincubated with enzyme followed by amyloidogenesis stimulation by adjusting pH to 4.4 measured after 72 hrs relative to control. Further details: scale not given: the % may be the effect or the level left. Summed up: (§5)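 V30M-TTR (3.6 μM) preincubated with inhibitor (3.6 or 7.2 μM), then fibril formation triggered by adjusting pH to 4.4; incubated 37 °C, 72 h. Fibril formation expressed as percent of untreated V30M-TTR (100%).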

In data set [18] the target is T1, Transthyretin. Briefly: Inhibition of wild type TTR (unknown origin) assessed as inhibition of acid-mediated amyloidogenesis by measuring reduction in fibril formation at 3.6 uM preincubated with enzyme followed by amyloidogenesis stimulation by adjusting pH to 4.4 measured up to 120 hrs relative to control. The gist of the method:
(§6)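 Time-course version of the acid-mediated fibril formation assay: inhibitor at a concentration equal to the TTR tetramer (3.6 μM), preincubated with TTR, then acidified to pH 4.4. Fibril formation followed over 120 h instead of at a fixed 72 h, relative to untreated TTR.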

The test system of data set [19] is Transthyretin (Homo sapiens), P02766 [V50M]. Description: Inhibition of TTR V30M mutant (unknown origin) assessed as inhibition of acid-mediated amyloidogenesis by measuring fibril formation at 7.2 uM preincubated with enzyme followed by amyloidogenesis stimulation by adjusting pH to 4.4 measured after 72 hrs relative to control. Further details: scale not given: the % may be the effect or the level left. Summed up: as §5

The test system is the same in data set [20]. Briefly: Inhibition of TTR V30M mutant (unknown origin) assessed as inhibition of acid-mediated amyloidogenesis by measuring reduction in fibril formation at 3.6 uM preincubated with enzyme followed by amyloidogenesis stimulation by adjusting pH to 4.4 measured up to 120 hrs relative to control. Summed up: as §6
In data set [21] the target is Transthyretin (Homo sapiens, UniProt P02766, V50M). Briefly: Inhibition of TTR V30M mutant (unknown origin) assessed as inhibition of acid-mediated amyloidogenesis by measuring fibril formation preincubated with enzyme followed by amyloidogenesis stimulation by adjusting pH to 4.4 measured after 72 hrs relative to control.

For `Cc1cc(C#Cc2ccc3cc(N)ccc3n2)cc(C)c1O`, on Transthyretin [1], the IC50 turned out to be 1900 nM. Also, in data set [2], the Vd was found to be 1.48 L/kg. Besides, the half-life in data set [3] was 2.71 h; in data set [14] it was 1.59 h. The Tmax in data set [4] was found to be 2.45 h; in data set [7], 4.98 min. Further, the Activity came out at 4.8% at Transthyretin [5] and 17.9% at Transthyretin [16]. The values for the AUC(0-inf) in data set [6] and in data set [10] were 1350 ng·h/mL and 232 ng·h/mL, respectively. The Cmax in data set [8] came out at 138 ng/mL; in [9] it was 3110 ng/mL. For the same compound, the bioavailability in data set [11] came to 6.89%. In data set [12], this compound showed a clearance of 25.1 mL/min/kg. For the same compound, the AUC(0-t) in data set [13] worked out at 1330 ng·h/mL; in data set [15] it was 226 ng·h/mL.

Consider `O=C(O)c1ccc2nc(-c3cc(Cl)cc(Cl)c3)oc2c1`, for which the Activity was 17% in data set [17], 1% on Transthyretin [5], 14.8% at Transthyretin [16] and 3.2% in data set [19]. For the same compound, the inhibition entry on Transthyretin [18] is “Active”.

With `CC(C)c1cc(C#Cc2ccc3ccccc3n2)ccc1O`, the Activity at Transthyretin [5] amounted to 97.3%.

For `Cc1cc(/C=C/c2ccc3cc(N)ccc3n2)cc(C)c1O`, the Activity at Transthyretin [5] came to 26.8%; at Transthyretin [16] it was 51.3%.

On to `Cc1cc(C#Cc2ccc3cc(O)ccc3n2)cc(C)c1O`, for which the IC50 at Transthyretin [1] was 2590 nM. Besides, the Activity on Transthyretin [5] amounted to 9.6%; on Transthyretin [16], 32.1%.

`Cc1cc(/C=C/c2ccc3cc([N+](=O)[O-])ccc3n2)cc(C)c1O`: the Activity on Transthyretin [5] worked out at 92.9%.

Regarding `CCc1cc(C#Cc2ccc3ccccc3n2)ccc1O`, the Activity on Transthyretin [5] was 99%.

Turning to `Cc1cc(/C=C/c2ccc3ccccc3n2)cc(C)c1O`, the Activity on Transthyretin [5] came to 26.3%.

On to `Cc1cc(/C=C/c2cc3ccccc3nc2Cl)cc(C)c1O`, for which the Activity on Transthyretin [5] was found to be 2.3%; at Transthyretin [16], 33.2%.

Take `Oc1ccc(C#Cc2ccc3ccccc3n2)cc1`: the Activity at Transthyretin [5] is 73.9%.

Take `CCc1cc(C#Cc2ccc3ccccc3n2)cc(CC)c1O`: the Activity on Transthyretin [5] is 93.4%.

As to `Cc1cc(/C=C/c2cc3ccc(O)cc3nc2Cl)cc(C)c1O`, the IC50 at Transthyretin [1] amounted to 1490 nM; on Transthyretin [21], 1630 nM. Further, the Activity turned out to be 16.6% in data set [17], 0.9% at Transthyretin [5], 17.7% at Transthyretin [16] and 5% in data set [19]. Further, the Vd in [2] worked out at 1.13 L/kg. Further, the half-life in data set [3] was 2.75 h; in [14] it was 3.36 h. Moreover, the Tmax came to 0.598 h in data set [4] and 4.98 min in data set [7]. Also, the inhibition in data set [20] was greater than 80%; on Transthyretin [18], 7 to 23%. For the same compound, the AUC(0-inf) in data set [6] was 4590 ng·h/mL; in [10], 3120 ng·h/mL. Further, the highest concentration (Cmax) amounted to 665 ng/mL in data set [8] and 2380 ng/mL in data set [9]. Further, the bioavailability in data set [11] came to 27.2%. The clearance in data set [12] is 7.34 mL/min/kg. Moreover, the AUC(0-t) in data set [13] was 4510 ng·h/mL; in data set [15] it was 2840 ng·h/mL.

Consider `Cc1cc(C#Cc2ccc3cc([N+](=O)[O-])ccc3n2)cc(C)c1O`, for which the IC50 at Transthyretin [1] came to 2060 nM. Also, the Activity came to 3.6% on Transthyretin [5] and 20.9% at Transthyretin [16].

On to `COc1ccc2nc(C#Cc3cc(C)c(O)c(C)c3)ccc2c1`, for which the Activity at Transthyretin [5] was determined as 22.1%.

Turning to `Cc1cc(C#Cc2ccc3ccccc3n2)cc(C)c1O`, the IC50 at Transthyretin [1] stood at 2180 nM. The Activity amounted to 10.2% at Transthyretin [5] and 25.6% at Transthyretin [16].

In general, IC50 refers to the concentration that inhibits the measured activity by half. Broadly, the Tmax is the time at which the peak concentration occurs. What is called AUC(0-inf) is total exposure, with the tail of the curve extrapolated. A word on the Cmax: it is the highest concentration seen after dosing. One may read the bioavailability as the share of a dose that reaches the circulation, judged against a reference dose that is usually intravenous. One may read the clearance as the rate of elimination divided by the concentration. One may read the AUC(0-t) as exposure summed from dosing to a finite time, without extrapolation to infinity. Broadly, the inhibition is the drop in the measured response relative to a control, in per cent.
